Experimental data reported in ChEMBL document CHEMBL4513216, “Probing the Open Global Health Chemical Diversity Library for Multistage-Active Starting Points for Next-Generation Antimalarials” (ACS Infect Dis, 2020).

Test: Toxicity liver stage against HepG2, at 10uM
Type: cell-based
Parameters: test concentration 10 uM, cell line HepG2-A16-CD81EGFP
Conditions: human, HepG2-A16-CD81EGFP cells; read-out: INHIBITION
In short: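 Uninfected HepG2-A16-CD81EGFP cells, 3 × 10^3 per well, 1536-well, plated on prespotted compound at 10 μM final, parasite-free screening media added to match infected plates; puromycin 10 μM positive, DMSO 0.5% negative; run in parallel with 48 h PbLuc assay at 37 °C, 5% CO2; viability by CellTiter-Glo luminescence, normalized to controls.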

| SMILES | cytotoxicity at 10 µM [%] |
| --- | --- |
| O=c1c(S(=O)(=O)N2CCCC2)cccn1Cc1ccccc1Cl | 2.96 |
| Cc1cc(=O)n(CCNS(=O)(=O)c2ccc(F)c(Cl)c2)cn1 | 1.18 |
| COc1ncccc1CN1CCc2[nH]nc(C(=O)N(C)C)c2C1 | 1.55 |
| Cc1nc2[nH]cnc(NCCN3CCCC3)c-2n1 | -12 |
| CCn1cc(C(=O)n2nc(C)cc2C)c(S(=O)(=O)N2CCCCC2)n1 | -3.81 |
| CCCC(C)(O)c1cc(C(N)=O)no1 (configuration not stated) | -5.4 |
| Cc1cc(NC(=O)CN2C(=O)CC(C)(C)c3ccccc32)no1 | -3.29 |
| Cc1ccc(-c2cc(N)c(=O)n(C(C)C(=O)NC(C)C)n2)o1 (configuration not stated) | -6.69 |
| CN1CCN(CC2(O)CCCN(S(=O)(=O)c3cn[nH]c3)CC2)CC1 (configuration not stated) | 2.25 |
| CN(C)S(=O)(=O)N1CCC(c2ccnc(Nc3ccccn3)n2)C1 (configuration not stated) | 3.25 |
| O=C(c1n[nH]c(=O)c2ccccc12)N1CCC(O)(CN2CCOCC2)C1 (configuration not stated) | -1.39 |
| Cc1ccc2c(c1C)OCC2NCc1cccc(C#N)c1 (configuration not stated) | 9.91 |
| COc1ncccc1CNC(=O)N1CCC(CN2CCOCC2)CC1 | -39.2 |
| COc1c(NS(=O)(=O)c2ccc(F)c(C)c2)c(C)nn1C | -6.33 |
| COC(=O)CC(NC(=O)c1cc(OC)c2c(c1)OCCO2)c1cccs1 (configuration not stated) | 2.01 |
| CCS(=O)(=O)N1CCC(Nc2c(Cl)cccc2C#N)CC1 | -0.85 |
| Cc1cc(NCc2csc(C)n2)no1 | 9.48 |
| NCC1(c2cccc(C(F)(F)F)c2)CC1 | -11.2 |
| COc1ccccc1N(C)S(=O)(=O)c1cc(C(=O)O)cs1 | -5.82 |
| COc1ccccc1OCC(=O)NS(=O)(=O)c1ccc(Cl)cc1F | 2.28 |
| CCCn1nc2c(cc1=O)CN(C(C)C(=O)Nc1nccs1)CC2 (configuration not stated) | -1.99 |

| SMILES | cytotoxicity at 10 µM [%] |
| --- | --- |
| CC(C)C1CN(C(=O)c2cccs2)CCS1 (configuration not stated) | 1.24 |
| CCCC(=O)N(CC)C(c1cccnc1)c1ccc2c(c1)CCO2 (configuration not stated) | 0.217 |
| CCN(Cc1cccc(-c2ccncc2)c1)S(C)(=O)=O | -14 |
| COCCOc1ccccc1C(=O)Nc1c(C)cnn1CC1CC1 | 1.13 |
| COc1ccc2c(OCC(=O)NC(C)(C)C)ccnc2c1 | -2.04 |
| COCC(O)CN(C)C(=O)NCc1ccc(S(C)(=O)=O)cc1 (configuration not stated) | 1.72 |
| CCC(C)(C)NC(=O)Cn1nnc(CN(C)C(=O)c2ccccc2)n1 | 9.74 |
| CNC(=O)c1cc(C)ccc1NCc1cn2cc(C)ccc2n1 | 8.45 |
| O=C(NCCCN1CCN(c2ncccn2)CC1)NCC1CCCO1 (configuration not stated) | -43.1 |
| CCN1CC(C(=O)NC(C)(C)CNC(=O)OC(C)(C)C)CC1=O (configuration not stated) | 7.79 |
| CCC(C)NC(=O)c1ccccc1-n1cnnn1 (configuration not stated) | 13 |
| CC(C)NC(=O)N1CCC2(CC1)Cc1ccccc1CNC2=O | 1.33 |
| Cc1nc([C@@H]2C[C@H]3CN(Cc4ccc5c(c4)OCO5)C[C@H]3O2)no1 | -115 |
| CO[C@@H]1CC[C@H]2[C@H]1OCCN2C(=O)COc1ccc(F)cc1 | 4.42 |
| CCNC(=O)[C@@H]1C[C@@H](NC(=O)CSC)CN1Cc1ccncc1 | -1.87 |
| C[C@@H]1CN(C(=O)c2cn(CCN3CCCCC3)nn2)C[C@H](C)O1 | 4.89 |
| COc1ccc(C(=O)NC2CC2)c(OC2CCN(C3CCC3)CC2)c1 | 0.542 |
| NC(=O)NCC(=O)N1CCCC(OCc2cccnc2)C1 (configuration not stated) | -1.53 |
| CCn1ccnc1C1CCN(C(=O)Nc2ccc(OC)cc2)CC1 | -1.77 |
| CC(C)Oc1ccc2c(NC(=O)CNC(N)=O)nn(CC(F)(F)F)c2c1 | -5.89 |
| COC[C@]1(O)CCN(C2CCN(c3ccc(Cl)cc3)CC2)CC1(C)C | -0.75 |

| SMILES | cytotoxicity at 10 µM [%] |
| --- | --- |
| c1cncc(NCCNC2CCSC2)c1 (configuration not stated) | -3.22 |
| Cc1nc[nH]c1-c1nccn1CCCN(C)C | 5.05 |
| Cc1nc2c(N3CCC(O)(Cn4ccnc4)CC3)ncnc2o1 | 6.35 |
| CCN1CCCC(c2c(-c3ccccc3)ncn2Cc2csc(N)n2)C1 (configuration not stated) | -0.386 |
| O=C(C1CCC1)N1CC[C@]2(O)CCN(Cc3ncccn3)C[C@@H]2C1 | 3.97 |
| O=C(CN1CCNCC1)N1CC[C@@H](c2ccc3ccccc3c2)[C@H](O)C1 | -8.9 |
| CCN(CCn1cccn1)Cc1nc(-c2ccccc2F)oc1C | 1.04 |
| Cc1noc(C)c1C(=O)NCCSCc1cccs1 | -4.89 |
| CCOc1ncccc1CNC(=O)c1c(C)oc(C)c1C | -3.75 |
| COc1ccc(C(=O)Nc2cnn(CCN3CCOCC3)c2)c(O)c1 | -3.92 |
| Cc1nc(C)n(CC2CCCN2Cc2nc(-c3ccco3)no2)n1 (configuration not stated) | -4.39 |
| CNS(=O)(=O)Cc1cccc(CNC(=O)Nc2cn[nH]c2)c1 | -11.2 |
| Cc1cnn(CC2CCCN2C(=O)CN(C)C2CC2)c1 (configuration not stated) | 3.63 |
| CNC(=O)c1ccc(S(=O)(=O)NCc2cccnc2N(C)C)cc1 | 1.59 |
| Cc1cc(C)n(C2CCCN(C(=O)Cc3ccc(C#N)cc3)C2)n1 (configuration not stated) | -1.31 |
| COc1ccc(CC(=O)N2CCCC(n3nc(C)cc3C)C2)cc1F (configuration not stated) | -1.76 |
| O=C(c1cc(Cl)c2c(c1)OCO2)N1CCCC(n2cncn2)C1 (configuration not stated) | -8.75 |
| CCN(Cc1nc2c(cnn2C)c(=O)[nH]1)c1ccc(F)cc1 | -1.67 |
| COc1ccc(COCC(O)CNC(=O)c2ccncc2)cc1 (configuration not stated) | -5.31 |
| Cc1ccc(C)c(C(=O)N2CCN(C(=O)Cc3ccccn3)CC2)c1 | -15.1 |
| Cc1cc(C)c(CNC(=O)NCC(c2ccccc2)N(C)C)c(=O)[nH]1 (configuration not stated) | -3.19 |

| SMILES | cytotoxicity at 10 µM [%] |
| --- | --- |
| CN(C)S(=O)(=O)c1ccc(CN2CCCC2c2ccc[nH]2)o1 (configuration not stated) | -4.03 |
| Cc1nn(CC(C)C)c(N(C)C)c1CNCc1cccc2c1OCO2 | -10.2 |
| Cc1ccc(CNC(=O)N2CCN(Cc3ccsc3)CC2)n1C | 9.58 |
| CN1CCC(C(=O)NCc2nncn2-c2ccccc2)CC1=O (configuration not stated) | -4.32 |
| CC1CN(C(=O)CN(Cc2ccco2)C2CC2)CCO1 (configuration not stated) | 3.97 |
| CCc1nc(CN2CCCC(NCc3cc(C)no3)C2)no1 (configuration not stated) | 1.59 |
| COCC1CC2(CCN(c3cccc(C)n3)CC2)CN1C(C)C (configuration not stated) | -109 |
| CN1C(=O)CC(c2ccncc2)C12CCN(c1ncccn1)CC2 (configuration not stated) | -108 |
| O=C(C1CCCO1)N1CCCC2(CCN(c3cccnc3)CC2)C1 (configuration not stated) | 2.68 |
| COCCN1CCOCC2(CCN(c3cnccn3)CC2)C1 | -87.4 |
| CCCN1CCC(c2nc3ccc(C)cn3n2)CC1 | -118 |
| CN(C)CCN1C(=O)CCC12CCN(Cc1cccs1)CC2 | 3.88 |
| O=C(NC1CC(F)(F)C1)[C@]12COC[C@H]1CN(Cc1cccnc1)C2 | -109 |
| c1cnc(N2CCC3(CN(CC4CCOC4)C3)C2)nc1 (configuration not stated) | -5.77 |
| Cn1cc(-c2ncc3c(c2C(=O)O)CCN(Cc2ccccn2)C3)cn1 | -107 |
| O=C(NCc1ccccn1)[C@@H]1COC[C@H]2CN(C3CCOCC3)C[C@H]21 | 2.52 |
| COc1ncccc1CN1C[C@H]2C[C@@H](C(=O)NCC3CC3)N(C)[C@H]2C1 | -2.54 |
| CN1CCN(Cc2cccnc2)C(=O)C12CCN(CC1CCOC1)CC2 (configuration not stated) | -106 |
| CC(C)=CCN1C[C@@H]2CC[C@H]1CN(CCC(=O)NCc1ccco1)C2 | -3.08 |
